Measured values reported in ChEMBL document CHEMBL1933044.
Activity calls are given as the source filed them. No cut-off for these calls is given here.

What follows are molecules tested on Matrix protein 2 (Influenza A virus), P06821 [V27A] (assay: Inhibition of Influenza A virus (A/Puerto Rico/8/1934(H1N1)) M2 channel V27A mutant expressed in Xenopus oocytes at 100 uM by two-electrode voltage clamp assay). Conditions: Oocyte.
Type: cell-based
How it was run: (§1)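 Influenza A/Udorn/72 M2 cDNA, wild type or S31N or V27A mutant made by site-directed mutagenesis, expressed from mRNA microinjected into Xenopus oocytes. Two-electrode voltage clamp recording was done 48–72 h after injection. Compound was applied at pH 5.5 for 2 min once inward current peaked. Residual current was compared with current before application.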
With `CC12CC3CC(NCc4ccccc4)(CC(C1)c1ccccc13)C2` the inhibition was “inactive”. For `CN(C)C12CC3CC(C)(CC(C1)c1ccccc13)C2`, the inhibition was “inactive”. For `CC12CC3CC(N)(CC(C1)c1ccccc13)C2`, the inhibition was “inactive”.

The molecules below were run on Matrix protein 2 (Influenza A virus), P06821 [withheld] (assay: Inhibition of Influenza A virus (A/Puerto Rico/8/1934(H1N1)) M2 channel S31N mutant expressed in Xenopus oocytes at 100 uM by two-electrode voltage clamp assay). Conditions: Oocyte.
Type: cell-based
How it was run: as §1
For `CC12CC3CC(NCc4ccccc4)(CC(C1)c1ccccc13)C2`, the inhibition was “inactive”. With `CN(C)C12CC3CC(C)(CC(C1)c1ccccc13)C2` the inhibition was “inactive”. In the case of `CC12CC3CC(N)(CC(C1)c1ccccc13)C2`, the inhibition is reported as “inactive”.
